In ChEMBL document CHEMBL2407036, “Flow Synthesis and Biological Studies of an Analgesic Adamantane Derivative That Inhibits P2X7-Evoked Glutamate Release” (ACS Med Chem Lett, 2013):
Calls of active or inactive are those of the source.

Tests used:
[1] = test system: Rattus norvegicus; assay: Antinociceptive activity against carrageenan-induced hyperalgesia in rat assessed as paw pressure at 60 mg/kg, po measured after 30 mins (reference value: 30.6 +/- 3.2 g); format: functional
Summary of the method: (§1)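 Rats received intraplantar carrageenan before oral dosing. Paw-pressure withdrawal threshold (g) was measured before treatment and at 15, 30, 60 and 90 min after it. Carrageenan-injected rats given vehicle served as reference, with saline-injected rats as a further control.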

[2] = target: T1, P2X purinoceptor 7 (Rattus norvegicus) (UniProt Q64663); assay: Antagonist activity at P2X7 in Sprague-Dawley rat synaptosome assessed as inhibition of BzATP-induced [3H]D-aspartate efflux preincubated at 0.1 uM for 8 mins by liquid scintillation counting; conditions: Brain
T1 sequence (whole entry): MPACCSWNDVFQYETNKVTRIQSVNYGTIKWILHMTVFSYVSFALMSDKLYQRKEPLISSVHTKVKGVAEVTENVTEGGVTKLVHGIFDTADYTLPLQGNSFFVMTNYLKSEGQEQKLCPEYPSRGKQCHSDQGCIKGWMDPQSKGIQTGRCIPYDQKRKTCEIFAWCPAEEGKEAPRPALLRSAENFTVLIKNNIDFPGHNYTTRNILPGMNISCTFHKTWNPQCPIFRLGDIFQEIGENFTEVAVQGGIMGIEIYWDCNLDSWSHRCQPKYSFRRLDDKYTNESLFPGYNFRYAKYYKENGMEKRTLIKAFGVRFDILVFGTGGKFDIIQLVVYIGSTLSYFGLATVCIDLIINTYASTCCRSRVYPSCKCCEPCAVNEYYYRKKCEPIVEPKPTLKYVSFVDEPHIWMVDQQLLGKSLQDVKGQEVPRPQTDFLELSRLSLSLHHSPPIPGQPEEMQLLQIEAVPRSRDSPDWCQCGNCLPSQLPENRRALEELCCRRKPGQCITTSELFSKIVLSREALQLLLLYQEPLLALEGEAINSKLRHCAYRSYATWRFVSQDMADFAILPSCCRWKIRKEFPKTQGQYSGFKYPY
Summary of the method: (§2)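 Purified rat cerebrocortical synaptosomes loaded with [3H]D-aspartate and superfused. 100 μM BzATP added for 120 s. Compound added 8 min before BzATP. Ca2+-free conditions used medium with 0.5 mM EGTA, added 18 min before BzATP. Log concentration–response for inhibition of evoked efflux. Mean ± SEM of 3−12 independent experiments in triplicate.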

[3] = test system: Rattus norvegicus; assay: Antinociceptive activity against carrageenan-induced hyperalgesia in rat assessed as paw pressure at 40 mg/kg, po measured after 30 mins (reference value: 30.6 +/- 3.2 g); format: functional; summary of the method: as §1
[4] = test system: Rattus norvegicus; assay: Antinociceptive activity against carrageenan-induced hyperalgesia in rat assessed as paw pressure at 10 mg/kg, po measured after 60 mins (reference value: 31.8 +/- 2.2 g); format: functional; summary of the method: as §1
[5] = species: Rattus norvegicus; assay: Inhibition of K+ depolarization-induced [3H]D-aspartate efflux in Sprague-Dawley rat synaptosome preincubated at 0.1 uM for 8 mins by liquid scintillation counting; format: functional, tissue-based; conditions: Brain
Summary of the method: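 Purified rat cerebrocortical synaptosomes loaded with [3H]D-aspartate and superfused. Depolarization with KCl added for 120 s. Compound added 8 min before K+ depolarization. Evoked efflux measured as mean ± SEM of 3−12 independent experiments in triplicate.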

[6] = test system: Rattus norvegicus; assay: Antinociceptive activity against carrageenan-induced paw edema in rat assessed as paw edema volume at 60 mg/kg, po measured after 30 mins (reference value: 2.71+/- 0.08 ml); format: functional
[7] = test system: Rattus norvegicus; assay: Antinociceptive activity against carrageenan-induced hyperalgesia in rat assessed as paw pressure at 60 mg/kg, po measured after 90 mins (reference value: 34.8 +/- 3.1 g); format: functional; summary of the method: as §1
[8] = target: T1, P2X purinoceptor 7 (Rattus norvegicus); assay: Antagonist activity at P2X7 in Sprague-Dawley rat synaptosome assessed as inhibition of BzATP-induced [3H]D-aspartate efflux preincubated at 0.1 uM for 8 mins by liquid scintillation counting in absence of extracellular Ca2+; conditions: Brain; summary of the method: as §2
[9] = test system: Rattus norvegicus; assay: Antinociceptive activity against carrageenan-induced hyperalgesia in rat assessed as paw pressure at 60 mg/kg, po measured after 15 mins (reference value: 32.8 +/- 2.9 g); format: functional; summary of the method: as §1
[10] = test system: Rattus norvegicus; assay: Antinociceptive activity against carrageenan-induced hyperalgesia in rat assessed as paw pressure at 10 mg/kg, po measured after 90 mins (reference value: 34.8 +/- 3.1 g); format: functional; summary of the method: as §1
[11] = test system: Rattus norvegicus; assay: Antinociceptive activity against carrageenan-induced paw edema in rat assessed as paw edema volume at 10 mg/kg, po measured after 30 mins (reference value: 2.71+/- 0.08 ml); format: functional
[12] = test system: Rattus norvegicus; assay: Antinociceptive activity against carrageenan-induced hyperalgesia in rat assessed as paw pressure at 10 mg/kg, po measured after 15 mins (reference value: 32.8 +/- 2.9 g); format: functional; summary of the method: as §1
[13] = test system: Rattus norvegicus; assay: Antinociceptive activity against carrageenan-induced hyperalgesia in rat assessed as paw pressure at 60 mg/kg, po measured after 60 mins (reference value: 31.8 +/- 2.2 g); format: functional; summary of the method: as §1
[14] = test system: Rattus norvegicus; assay: Antinociceptive activity against carrageenan-induced hyperalgesia in rat assessed as paw pressure at 10 mg/kg, po measured after 30 mins (reference value: 30.6 +/- 3.2 g); format: functional; summary of the method: as §1
[15] = test system: Rattus norvegicus; assay: Antinociceptive activity against carrageenan-induced hyperalgesia in rat assessed as paw pressure at 40 mg/kg, po measured after 60 mins (reference value: 31.8 +/- 2.2 g); format: functional; summary of the method: as §1
[16] = test system: Mus musculus; assay: Analgesic activity in Swiss albino mouse assessed as inhibition of acetic acid-induced abdominal contraction at 10 to 60 mg/kg, po measured after 30 mins; format: functional, organism-based; conditions: Abdominal cavity
[17] = test system: Rattus norvegicus; assay: Antinociceptive activity against carrageenan-induced hyperalgesia in rat assessed as paw pressure at 40 mg/kg, po measured after 15 mins (reference value: 32.8 +/- 2.9 g); format: functional; summary of the method: as §1
[18] = test system: Rattus norvegicus; assay: Antinociceptive activity against carrageenan-induced paw edema in rat assessed as paw edema volume at 40 mg/kg, po measured after 30 mins (reference value: 2.71+/- 0.08 ml); format: functional
[19] = test system: Rattus norvegicus; assay: Antinociceptive activity against carrageenan-induced hyperalgesia in rat assessed as paw pressure at 40 mg/kg, po measured after 90 mins (reference value: 34.8 +/- 3.1 g); format: functional; summary of the method: as §1

Q: `CCOc1ccc(Nc2ccc(/C(=C3C=C/C(=[N+](/CC)Cc4cccc(S(=O)(=O)[O-])c4)C=C/3C)c3ccc(N(CC)Cc4cccc(S(=O)(=O)[O-])c4)cc3C)cc2)cc1.[Na+]` [BRILLIANT BLUE G] was tested. Which Activity [1] did it give?
A: 49.6 g

Q: What about the inhibition [2] of the same compound?
A: Active

Q: And the Activity [3]?
A: 50.8 g

Q: And the Activity [4]?
A: 38.5 g

Q: What about the inhibition [5] of the same compound?
A: inactive

Q: What about the Activity [6] of the same compound?
A: 2.21 mL

Q: And the Activity [7]?
A: 36.2 g

Q: And the inhibition [8]?
A: Active

Q: What about the Activity [9] of the same compound?
A: 47.2 g

Q: What about the Activity [10] of the same compound?
A: 37.1 g

Q: And the Activity [11]?
A: 2.63 mL

Q: And the Activity [12]?
A: 38.7 g

Q: What about the Activity [13] of the same compound?
A: 43.8 g

Q: What about the Activity [14] of the same compound?
A: 43.1 g

Q: What about the Activity [15] of the same compound?
A: 45.6 g

Q: And the inhibition [16]?
A: Active

Q: What about the Activity [17] of the same compound?
A: 46.3 g

Q: And the Activity [18]?
A: 2.17 mL

Q: And the Activity [19]?
A: 40.2 g
